Assay outcomes as filed in PubChem BioAssay.
TAAR1 agonist: human TAAR1 agonists, primary screen, Fluo-8 calcium fluorescence, CHO RD-HGA16 cells | Trace amine-associated receptor 1 (Homo sapiens), Q96RJ0 | vehicle wells 0%, saturating PEA agonist 100% | activation, % at 3 µM | hit rate 0.99% among 360,000 | AID 624467, 2012;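 active means activation above the mean activation of all test compounds in the run plus 3 SD, cut at about 38% in these data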
Target sequence (Q96RJ0 whole entry, looked up): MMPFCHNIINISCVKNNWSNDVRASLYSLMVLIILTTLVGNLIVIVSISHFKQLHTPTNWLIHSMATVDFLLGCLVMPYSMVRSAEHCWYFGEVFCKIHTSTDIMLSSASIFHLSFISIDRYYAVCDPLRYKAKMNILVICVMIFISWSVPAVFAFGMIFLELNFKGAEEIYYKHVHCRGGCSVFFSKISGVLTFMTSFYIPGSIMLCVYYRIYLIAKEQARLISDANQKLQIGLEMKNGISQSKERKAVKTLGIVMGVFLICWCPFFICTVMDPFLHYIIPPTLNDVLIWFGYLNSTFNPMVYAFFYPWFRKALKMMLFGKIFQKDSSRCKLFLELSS
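System: CHO-derived RD-HGA16 cells with stable Gα16 and human TAAR1. Times: 17-24 h plating, Fluo-8 75 min 37 °C, 30 min RT. Measured by: calcium-sensitive Fluo-8 signal, excitation 470-495, emission 515-575 nm. Read-out basis: % activation relative to PEA EC100 response. Control set: DMSO and PEA EC100. Repeats: no replicates (n 1).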
OX1R antag-1: OX1R (HCRTR1) antagonists, primary screen, fluorescence, CHO/OX1R cells, Fluo-8 calcium, orexin A; Orexin/Hypocretin receptor type 1 (Homo sapiens), O43613; Fluo-8 calcium fluorescence; inhibition, % at 5 µM; hit rate 0.43% among 330,000;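 active means inhibition above its plate's threshold, mean inhibition of all tested compounds on the plate plus 3 SD, cut at about 37% in these data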
OX1R antag-2: antagonists of human orexin 1 receptor (OX1R). Orexin/Hypocretin receptor type 1 (Homo sapiens), O43613. OX1R-expressing cells, FRET antagonist read-out. inhibition, % at 6.6 µM. hit rate 1.8% among 330,000. AID 485270, 2010; in the data active means inhibition mostly above about 38%, no sharp cut-off; inactive means mostly below about 40%
CHO parental Ca: ATP-evoked calcium signal inhibitors, parental CHO, primary screen, counter-screen for OX1R antagonist project, cell-based, fluorescence, Fluo-8 calcium dye | parental CHO-K1, ATP-induced calcium, Fluo-8 fluorescence | inhibition, % at 5.6 µM | hit rate 0.63% among 330,000;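 active means inhibition above that plate's mean sample inhibition plus 3 SD, cut at about 26% in these data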
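Measured by: calcium-sensitive Fluo-8 fluorescence / Test system: CHO parental line / Controls: ATP-challenged DMSO wells low, unchallenged DMSO wells high / Measure: % inhibition / Compound: single nominal dose of 5.6 µM per compound / Replicates: single well per compound, no replicates / Reagent: ATP as calcium-mobilizing challenge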
TAAR1 antag: human TAAR1 antagonists, primary screen, Fluo-8 calcium fluorescence, CHO RD-HGA16 cells; Trace amine-associated receptor 1 (Homo sapiens), Q96RJ0; antagonist; inhibition, % at 3 µM; hit rate 1.5% among 360,000; AID 624466, 2012;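 active means inhibition above a per-plate cutoff, the mean inhibition of test compounds on that plate plus 3 SD, cut at about 49% in these data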
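Test system – hTAAR1-expressing CHO RD-HGA16 cells, Gα16-coupled · Reagent – β-PEA at EC80 concentration, post-compound challenge · Compound dosing – 3 µM, single point · Timing – 140 s kinetic read after compound, 140 s after agonist · Detection – Fluo-8 intracellular calcium dye fluorescence, real-time kinetic reads · Control set – DMSO and EC80 PEA controls · Repeats – n of 1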
GPR7 antag: GPR7 receptor antagonists, primary screen, cell-based, fluorescence, single concentration. Neuropeptides B/W receptor type 1 (Homo sapiens), P48145. GPR7-expressing cells, fluorescence antagonist assay. inhibition, % at 4.4 µM. hit rate 1.1% among 290,000. AID 1861, 2009; in the data active means inhibition above about 16%, passing the limit was not always enough;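 further: cells stimulated with the agonist NPW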
Target sequence (P48145 whole entry, looked up): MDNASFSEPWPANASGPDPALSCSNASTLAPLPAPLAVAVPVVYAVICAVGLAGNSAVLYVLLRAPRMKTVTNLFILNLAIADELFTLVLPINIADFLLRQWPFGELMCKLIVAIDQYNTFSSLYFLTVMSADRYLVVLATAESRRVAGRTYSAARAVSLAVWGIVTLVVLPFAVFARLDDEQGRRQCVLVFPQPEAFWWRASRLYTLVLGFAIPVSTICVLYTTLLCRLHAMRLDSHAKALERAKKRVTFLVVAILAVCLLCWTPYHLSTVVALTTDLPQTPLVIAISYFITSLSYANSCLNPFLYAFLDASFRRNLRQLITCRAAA
Each line names hits and unclear results; the compound was inactive in the other large screens. This is a sample that favours compounds with a hit; in the whole collection about 4.5% have one here.

COc1ccccc1CCNC(=O)c1c(N)[nH]c(C(=O)c2ccccc2)c1-c1ccc(Br)cc1	none (no result: OX1R antag-1, OX1R antag-2, CHO parental Ca, GPR7 antag)
O=C(Cn1c(=S)[nH]c2ccccc2c1=O)NCCc1ccccc1	TAAR1 agonist 38
CCCCN(C)C(=O)c1nc2ccccn2c1CN1CCC[C@H]1CO	none
Cc1cc2c3c(c1)C1(SCC(=O)N1c1ccc(F)cc1)C(=O)N3C(C)(C)CC2C (centres undefined)	TAAR1 agonist 48.4
Cc1ccc(S(=O)(=O)NCC(=O)N(CC(=O)NC2CCCC2)c2ccc3c(c2)OCCO3)cc1	none (no result: OX1R antag-1, OX1R antag-2, CHO parental Ca)
COCCn1c(N)c(C#N)c2nc3ccccc3nc21	none
c1ccc(NCc2nc3ccccc3n2CCOc2ccccc2)cc1	OX1R antag-2 68
O=c1nc2n(CCO)c3ccccc3cc-2c(=O)[nH]1	none (no result: OX1R antag-1, OX1R antag-2, CHO parental Ca, GPR7 antag)
O=C(Cn1cc([N+](=O)[O-])nc1[N+](=O)[O-])N1CCN(c2ccccc2)CC1	OX1R antag-2 48.5
C[C@H]1CN([C@@H](C)CO)C(=O)CCCn2nncc2CO[C@H]1CN(C)C(=O)c1ccncc1	none (no result: OX1R antag-1, OX1R antag-2, CHO parental Ca, GPR7 antag)
CC(O)CNc1ccc([N+](=O)[O-])cc1S(=O)(=O)N1CCOCC1 (centres undefined)	none
O=C(Nc1cccnc1)C1CCCN(S(=O)(=O)c2cccc3nsnc23)C1 (centres undefined)	OX1R antag-2 58
COc1ccc(OC)c(N(CC(=O)NCCSCc2ccco2)S(=O)(=O)c2ccccc2)c1	OX1R antag-2 51
O=C(N/N=C/c1cc(Br)ccc1O)C(=O)Nc1ccccc1OC(F)(F)C(F)F	none
C=CCCC1CN(Cc2ccc(OC)cc2)S(=O)(=O)c2c(cccc2N2CCCCC2)O1 (centres undefined)	none (no result: OX1R antag-1, OX1R antag-2, CHO parental Ca, GPR7 antag)
COC(=O)c1cc(C(=O)N2CCOCC2)cc([N+](=O)[O-])c1	OX1R antag-2 77
C[C@H](NC(=O)Nc1ccc2c(c1)OCCO2)C(=O)O	none
COC(=O)c1sc(NC(=O)COc2cccc(C)c2)nc1C	OX1R antag-2 69
Cc1n[nH]c(=O)c2c(NC(=O)CSc3nncs3)oc(C)c12	OX1R antag-2 47.7 (no result: GPR7 antag)
NC(=O)NC(=O)COC(=O)CCSc1ccccc1	none
N/C(Cc1ccc(Cl)c(Cl)c1)=N\OC(=O)c1cccs1	GPR7 antag 20.3
CCc1ccc(NC(=O)Nc2ccc3c(c2)N(C)C(=O)CS3)cc1	TAAR1 antag 49
CC1Cc2ccccc2N1S(=O)(=O)c1cccc(C(=O)NCc2ccco2)c1 (centres undefined)	none (no result: GPR7 antag)
Cn1cc(/C=C/c2cc[n+](C)cc2)c2cc(F)ccc21	OX1R antag-2 44 (no result: TAAR1 agonist, TAAR1 antag)
CCOc1ccc2ccccc2c1C(=O)N1CCN(c2ccccc2)CC1	GPR7 antag 20
Cc1cccc(C)c1NC(=O)C(c1ccccc1)N1CCC(c2ccccc2)CC1 (centres undefined)	none (no result: OX1R antag-1, OX1R antag-2, CHO parental Ca, GPR7 antag)
Cn1cc([C@]2(O)C(=O)Nc3ccc(OC(F)(F)F)cc32)c2ccccc21	TAAR1 agonist 41 (no result: OX1R antag-1, OX1R antag-2, CHO parental Ca, GPR7 antag)
CCOC(=O)C(Cc1ccccc1)NC(=O)CCCC(=O)c1ccccc1 (centres undefined)	CHO parental Ca 47
O=C(Nc1ccncc1)c1cccc(S(=O)(=O)N2CCc3ccccc32)c1	OX1R antag-1 48, OX1R antag-2 48, CHO parental Ca 59 (no result: GPR7 antag)
COc1ccc(N(C)S(=O)(=O)c2cccc(C(=O)NC3CCCCCC3)c2)cc1	GPR7 antag 43
CC(=O)Nc1ccc(Nc2cc(N(C)C)c3nonc3c2[N+](=O)[O-])cc1	none (no result: OX1R antag-1, OX1R antag-2, CHO parental Ca)
c1ccc(N2CCN(c3cccc(-c4cc5ccccc5s4)n3)CC2)nc1	none (no result: OX1R antag-1, OX1R antag-2, CHO parental Ca, GPR7 antag)
C[C@H](CO)N1C[C@H](C)[C@@H](CN(C)C(=O)Nc2ccccc2)Oc2ccc(NC(=O)C3CCCCC3)cc2C1=O	none (no result: GPR7 antag)
COCC(C)n1c(SCC(=O)N2CCCCC2)nc2ccccc2c1=O (centres undefined)	none
CCN(CC)S(=O)(=O)c1ccc(O)c(NC(=O)c2cc(-c3cc(OC)c(OC)c(OC)c3)nc3ccccc23)c1	OX1R antag-2 68 (no result: TAAR1 agonist, TAAR1 antag)
OCC[C@@H]1C[C@H](O)[C@@H](O)[C@@]2(Cc3ccccc3O2)O1	none
Cc1nc(N2CCCCC2C)c2c(C)c(C(=O)Nc3ccccc3C(F)(F)F)sc2n1 (centres undefined)	none
COc1cccc(CNC(=O)Cc2csc(NC(=O)Nc3ccccc3OC)n2)c1	OX1R antag-2 42.3, TAAR1 antag 49.6 (no result: GPR7 antag)
Clc1ccc2nc3c4ccccc4cnn3c2c1	OX1R antag-2 69
CCn1c(SCC(=O)NC2CCCc3ccccc32)nnc1-c1cccs1 (centres undefined)	OX1R antag-2 70.4
CN(C)c1ccc(-c2ccnc3c2CC(C)(C(=O)NCc2ccco2)O3)cc1 (centres undefined)	none (no result: OX1R antag-1, OX1R antag-2, CHO parental Ca, GPR7 antag)
Cc1ccc(NC(=O)c2ccc(NC3=NC4CS(=O)(=O)CC4S3)cc2)cc1 (centres undefined)	none
CSc1nnc(C)c(/C=C/Nc2ccc(F)cc2)n1	TAAR1 agonist 68
COc1ccc(NC(=O)C2CCCN2S(=O)(=O)c2cccc3nsnc23)c(OC)c1 (centres undefined)	OX1R antag-2 57 (no result: TAAR1 agonist, TAAR1 antag)
Cc1ccc(S(=O)(=O)Nc2ccc3c(c2)OCCO3)cc1	none
COCCCNC(=O)N1c2ccccc2Sc2ccccc21	none
O=C(c1ccc(C(F)(F)F)cc1)N1CCC(=O)N(C(COCc2ccccc2)Cc2ccccc2)CC1 (centres undefined)	none
CCCCn1c(N)c(N(CCC(C)C)C(=O)COC(=O)c2ccc([N+](=O)[O-])s2)c(=O)[nH]c1=O	OX1R antag-2 35.2 (no result: GPR7 antag)
CCOc1ccc(C(=O)N/N=C/c2cccc3cccnc23)cc1	OX1R antag-2 74
CCOc1ccc(CNC(=O)Cn2nc(C)c3c(C)n(-c4ccc(C)cc4)nc3c2=O)cc1	none
CCCCNc1c(-c2ccc(SC3CCCCC3)cc2)nc2ccccn12	CHO parental Ca 80 (no result: GPR7 antag)
Cc1ccc(NS(=O)(=O)c2ccc(NC(=O)c3ccccc3C(=O)O)cc2)c(C)c1	none (no result: GPR7 antag)
CCN1CCN(c2ccc(S(=O)(=O)N3CCOCC3)cc2NC(=O)c2cc(Cl)nc3ccccc23)CC1	none (no result: GPR7 antag)
COc1cc(C(=O)NNC(=O)c2ccc3c(c2)OCCO3)cc(OC)c1OC	none (no result: GPR7 antag)
CCOC(=O)c1cccc2c1-c1ccccc1/C2=N/O	none
CN(C)c1ccc(/C=N/NC(=O)COc2ccccc2)cc1	none
